From ChEMBL document CHEMBL1127375, “Nucleic acid related compounds. 84. Synthesis of 6'-(E and Z)-halohomovinyl derivatives of adenosine, inactivation of S-adenosyl-L-homocysteine hydrolase, and correlation of anticancer and antiviral potencies with enzyme inhibition” (J Med Chem, 1994)
pIC50, pKi: −log10 of the molar value. Values after ≈ are worked out from the molar mass of the structure shown.

Experiments:
L1210 = experiment: Tested for in vitro cytostatic activity against murine leukemia L1210; format: functional, cell-based; conditions: Mus musculus
Method in brief: (§1)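 Cells seeded at 5 × 10^5/mL (murine L1210 leukemia, FM3A mammary carcinoma) or 7.5 × 10^5/mL (human Molt-4 clone 8, CEM) and exposed to varying compound concentrations. Incubation at 37 °C in humidified CO2 was 2 days for L1210/FM3A and 3 days for Molt-4/CEM. Viable cells were Coulter-counted; IC50 is the concentration reducing viable cell number by 50%. Means of at least two to three determinations.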

E6SM [1] = experiment: Tested for the minimum cytotoxic concentration against E6SM cells; format: functional; conditions: Homo sapiens
Method in brief: (§2)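 Uninfected E6SM, HeLa or Vero cultures were incubated with serial compound concentrations (400, 200, 100 … μg/mL). Cytotoxicity was judged as microscopically detectable alteration of normal cell morphology. The value is the minimum concentration causing this alteration.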

E6SM [2] = experiment: Tested for the antiviral activity against Vaccinia virus in human E6SM cells; format: functional
Method in brief: (§3)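 Confluent E6SM, HeLa or Vero cultures were inoculated with 100 CCID50 of virus and allowed 1 h adsorption. Residual virus was removed, then cells were incubated with compound at 400, 200, 100 … μg/mL. Virus-induced cytopathicity was scored once complete in untreated infected controls. MIC is the minimum inhibitory concentration.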

Vero [3] = experiment: Tested for the minimum cytotoxic concentration against Vero cells; format: functional; conditions: Chlorocebus sabaeus; method in brief: as §2
Vero [4] = experiment: Tested for the antiviral activity against Parainfluenza-3 virus in simian Vero cells; format: functional; conditions: Chlorocebus sabaeus; method in brief: as §3
E6SM [5] = experiment: Tested for the antiviral activity against HSV-1 (KOS) in human E6SM cells; format: functional; method in brief: as §3
E6SM [6] = experiment: Tested for the antiviral activity against Vesicular stomatitis virus in human E6SM cells; format: functional; method in brief: as §3
FM3A = experiment: Tested for in vitro cytostatic activity against murine mammary carcinoma (FM3A); format: functional, cell-based; conditions: Mus musculus; method in brief: as §1
MOLT-4 [7] = experiment: Tested for in vitro cytostatic activity against human lymphoblast Molt-4 (Clone8); format: functional, cell-based; method in brief: as §1
HeLa [8] = experiment: Tested for the minimum cytotoxic concentration against HeLa cells; format: functional; conditions: Homo sapiens; method in brief: as §2
Vero [9] = experiment: Tested for the antiviral activity against Sindbis virus in simian Vero cells; format: functional; conditions: Chlorocebus sabaeus; method in brief: as §3
HeLa [10] = experiment: Tested for the antiviral activity against Coxsackie B4 virus in human HeLa cells; format: functional; method in brief: as §3
E6SM [11] = experiment: Tested for the antiviral activity against HSV-2 in human E6SM cells; format: functional; method in brief: as §3
HeLa [12] = experiment: Tested for the antiviral activity against Vesicular stomatitis virus in human HeLa cells; format: functional; method in brief: as §3
HeLa [13] = experiment: Tested for the antiviral activity against polio-1 virus in human HeLa cells; format: functional; method in brief: as §3
CCRF-CEM = experiment: Tested for in vitro cytostatic activity against CEM cells; format: functional, cell-based; conditions: Homo sapiens; method in brief: as §1
Vero [14] = experiment: Tested for the antiviral activity against forest virus in simian Vero cells; format: functional; conditions: Chlorocebus sabaeus; method in brief: as §3
Vero [15] = experiment: Tested for the antiviral activity against reovirus-1 in simian Vero cells; format: functional; conditions: Chlorocebus sabaeus; method in brief: as §3
Vero [16] = experiment: Tested for the antiviral activity against Parainfluenza-3 virus in Simian Vero cells; format: functional; conditions: Chlorocebus sabaeus; method in brief: as §3
E6SM [17] = experiment: Tested for the antiviral activity against HSV-2 in Human E6SM cells; format: functional; method in brief: as §3
Vero [18] = experiment: Tested for the minimum cytotoxic concentration on Vero cells; format: functional; conditions: Chlorocebus sabaeus; method in brief: as §2
HeLa [19] = experiment: Tested for the minimum cytotoxic concentration on HeLa cells; format: functional; conditions: Homo sapiens; method in brief: as §2
E6SM [20] = experiment: Tested for the minimum cytotoxic concentration on E6SM cells; format: functional; conditions: Homo sapiens; method in brief: as §2
HeLa [21] = experiment: Tested for the antiviral activity against Coxsackie B4 virus in Human HeLa cells; format: functional; method in brief: as §3
Adenosylhomocysteinase [22] = biological target: T1, Adenosylhomocysteinase (Homo sapiens, UniProt P23526); experiment: Tested for kinetic constant for the inhibition of recombinant human placental S-Adenosyl-L-homocysteine Hydrolase
Target sequence in this assay (P23526 whole entry): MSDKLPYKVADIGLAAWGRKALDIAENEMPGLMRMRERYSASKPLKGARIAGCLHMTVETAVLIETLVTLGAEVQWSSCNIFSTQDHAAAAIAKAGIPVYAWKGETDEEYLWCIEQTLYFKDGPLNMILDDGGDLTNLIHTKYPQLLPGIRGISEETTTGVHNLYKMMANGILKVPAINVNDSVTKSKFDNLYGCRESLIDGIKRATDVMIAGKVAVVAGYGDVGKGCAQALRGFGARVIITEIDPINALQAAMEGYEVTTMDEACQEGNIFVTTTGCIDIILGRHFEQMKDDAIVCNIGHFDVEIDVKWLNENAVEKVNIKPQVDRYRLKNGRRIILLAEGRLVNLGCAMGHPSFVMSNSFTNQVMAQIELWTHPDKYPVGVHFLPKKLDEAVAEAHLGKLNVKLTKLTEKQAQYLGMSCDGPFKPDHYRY

Adenosylhomocysteinase [23] = biological target: T1, Adenosylhomocysteinase
Target sequence in this assay (P23526 2-432 limits assumed): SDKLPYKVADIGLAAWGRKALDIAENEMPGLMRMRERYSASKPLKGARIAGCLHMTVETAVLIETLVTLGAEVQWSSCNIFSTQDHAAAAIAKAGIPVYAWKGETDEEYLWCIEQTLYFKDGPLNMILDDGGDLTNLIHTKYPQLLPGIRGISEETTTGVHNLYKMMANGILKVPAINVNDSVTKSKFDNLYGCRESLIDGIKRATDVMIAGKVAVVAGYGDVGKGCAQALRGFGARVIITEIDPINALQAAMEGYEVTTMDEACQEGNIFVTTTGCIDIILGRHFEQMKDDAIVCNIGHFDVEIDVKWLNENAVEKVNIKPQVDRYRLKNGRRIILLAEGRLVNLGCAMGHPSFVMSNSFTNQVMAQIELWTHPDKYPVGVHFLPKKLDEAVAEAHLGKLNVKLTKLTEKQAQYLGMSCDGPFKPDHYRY

[24] = Tested ratio of kinact to that of Ki
Method in brief: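 Purified recombinant human placental AdoHcy hydrolase (10 nM) preincubated with various inhibitor concentrations for various times at 37 °C, pH 7.2, in 50 mM potassium phosphate with 1 mM EDTA. Residual activity was measured in the synthetic direction by adding Ado and homocysteine for 5 min. The reaction was stopped with perchloric acid and AdoHcy quantified by C-18 HPLC at 258 nm. Ki and kinact were derived from 1/Kapp = 1/kinact + Ki/kinact[I].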

MOLT-4 [25] = experiment: Tested for in vitro cytostatic activity against Human lymphoblast Molt-4 (Clone8); format: functional, cell-based; method in brief: as §1

| SMILES | pIC50 (L1210) | MCC (E6SM [1]) | MIC (E6SM [2]) | MCC (Vero [3]) | MIC (Vero [4]) | MIC (E6SM [5]) | MIC (E6SM [6]) | pIC50 (FM3A) | pIC50 (MOLT-4 [7]) | MCC (HeLa [8]) | MIC (Vero [9]) | MIC (HeLa [10]) | MIC (E6SM [11]) | MIC (HeLa [12]) | MIC (HeLa [13]) | pIC50 (CCRF-CEM) | MIC (Vero [14]) | MIC (Vero [15]) | pKi (Adenosylhomocysteinase [22]) | K inact (Adenosylhomocysteinase [23]) | further results |
| --- | --- | --- | --- | --- | --- | --- | --- | --- | --- | --- | --- | --- | --- | --- | --- | --- | --- | --- | --- | --- | --- |
| Nc1ncnc2c1ncn2[C@@H]1O[C@H](/C=C\Br)[C@@H](O)[C@H]1O | 3.98 | > 200 µg/mL | 150 µg/mL (≈ 438 µM) | ≥ 200 µg/mL | 150 µg/mL (≈ 438 µM) | 70 µg/mL (≈ 205 µM) | 150 µg/mL (≈ 438 µM) | 3.87 | 4.03 | > 200 µg/mL | 20 µg/mL (≈ 58.5 µM) | > 200 µg/mL | > 200 µg/mL | 150 µg/mL (≈ 438 µM) | > 200 µg/mL | 4.19 | 150 µg/mL (≈ 438 µM) | > 100 µg/mL |  |  |  |
| Cc1ccc(S(=O)(=O)/C=C/[C@H]2OC(n3cnc4c(N)ncnc43)[C@H](O)[C@@H]2O)cc1 (some centres undefined) | 4.27 |  | 20 µg/mL (≈ 47.9 µM) |  |  | 20 µg/mL (≈ 47.9 µM) | > 100 µg/mL | 3.68 | 4.49 |  | > 400 µg/mL | > 400 µg/mL |  | > 400 µg/mL | > 400 µg/mL | 4.70 | > 400 µg/mL | > 400 µg/mL |  |  | MIC (Vero [16]): > 400 µg/mL; MIC (E6SM [17]): 20 µg/mL (≈ 47.9 µM); MCC (Vero [18]): > 400 µg/mL; MCC (HeLa [19]): > 400 µg/mL; MCC (E6SM [20]): 200 µg/mL |
| Nc1ncnc2c1ncn2[C@@H]1O[C@H](/C=C\I)[C@@H](O)[C@H]1O | 4.37 | > 200 µg/mL | 20 µg/mL (≈ 51.4 µM) | > 200 µg/mL | > 200 µg/mL | > 200 µg/mL | 7 µg/mL (≈ 18 µM) | 4.37 | 4.68 | > 200 µg/mL | > 200 µg/mL | > 200 µg/mL | > 200 µg/mL | 7 µg/mL (≈ 18 µM) |  | 4.49 | > 200 µg/mL | 100 µg/mL (≈ 257 µM) |  |  |  |
| Nc1ncnc2c1ncn2C1O[C@H](/C=C/F)[C@@H](O)[C@H]1O (some centres undefined) | 3.52 | > 200 µg/mL | 70 µg/mL (≈ 249 µM) | > 200 µg/mL | 150 µg/mL (≈ 533 µM) | > 200 µg/mL | 100 µg/mL (≈ 356 µM) | 3.54 | 3.58 | > 200 µg/mL | 200 µg/mL (≈ 711 µM) |  | 150 µg/mL (≈ 533 µM) | > 100 µg/mL | 150 µg/mL (≈ 533 µM) | 3.83 |  | 70 µg/mL (≈ 249 µM) | 5.89 | 0.01 min⁻¹ | MIC (HeLa [21]): > 100 µg/mL; Ratio [24]: 0.008 |
| Nc1ncnc2c1ncn2[C@@H]1O[C@H](/C=C/Br)[C@@H](O)[C@H]1O | 4.38 | ≥ 200 µg/mL | 20 µg/mL (≈ 58.5 µM) | ≥ 200 µg/mL | > 200 µg/mL | 150 µg/mL (≈ 438 µM) | 7 µg/mL (≈ 20.5 µM) | 4.22 |  | ≥ 200 µg/mL | > 100 µg/mL | > 100 µg/mL |  | 7 µg/mL (≈ 20.5 µM) |  | 4.25 | > 100 µg/mL | > 100 µg/mL | 6.87 | 0.028 min⁻¹ | pIC50 (MOLT-4 [25]): 4.25; Ratio [24]: 0.21; MIC (E6SM [17]): > 100 µg/mL |
| Nc1ncnc2c1ncn2[C@@H]1O[C@H](/C=C\Cl)[C@@H](O)[C@H]1O | 3.84 | ≥ 200 µg/mL | 20 µg/mL (≈ 67.2 µM) | ≥ 100 µg/mL | > 100 µg/mL | 70 µg/mL (≈ 235 µM) | 20 µg/mL (≈ 67.2 µM) | 3.79 | 3.93 | ≥ 200 µg/mL | 20 µg/mL (≈ 67.2 µM) | > 100 µg/mL | > 100 µg/mL | 70 µg/mL (≈ 235 µM) |  | 4.07 | 70 µg/mL (≈ 235 µM) | 70 µg/mL (≈ 235 µM) |  |  |  |
| Nc1ncnc2c1ncn2[C@@H]1O[C@H](/C=C/Cl)[C@@H](O)[C@H]1O | 3.86 | 400 µg/mL | 70 µg/mL (≈ 235 µM) | ≥ 200 µg/mL | > 200 µg/mL | > 200 µg/mL | 70 µg/mL (≈ 235 µM) | 3.80 | 4.10 | ≥ 200 µg/mL | > 100 µg/mL | > 200 µg/mL | > 200 µg/mL | > 200 µg/mL | > 200 µg/mL | 4.00 | > 100 µg/mL | > 100 µg/mL | 6.96 | 0.014 min⁻¹ | Ratio [24]: 0.13 |
| Nc1ncnc2c1ncn2C1O[C@H](/C=C/I)[C@@H](O)[C@H]1O (some centres undefined) | 4.82 | ≥ 200 µg/mL | 7 µg/mL (≈ 18 µM) | ≥ 200 µg/mL | > 200 µg/mL | > 100 µg/mL | 2 µg/mL (≈ 5.14 µM) | 4.82 | 4.74 | 200 µg/mL | > 200 µg/mL | > 100 µg/mL | > 100 µg/mL | 7 µg/mL (≈ 18 µM) |  | 4.59 | > 200 µg/mL | > 200 µg/mL | 7.02 | 0.058 min⁻¹ | Ratio [24]: 0.6 |
| C=C(Br)[C@H]1OC(n2cnc3c(N)ncnc32)[C@H](O)[C@@H]1O (some centres undefined) | 4.60 |  |  |  |  |  |  | 4.33 |  |  |  |  |  |  |  | 4.89 |  |  |  |  |  |
